In the library only some 9.2% were active in any assay of this set; here they are far more common.
ERb coact inh = blocks coactivator binding to human estrogen receptor beta | Q92731 | TR-FRET ER-beta LBD / SRC1-Cy5 peptide binding; receptor agonist-loaded with 1 µM estradiol | inhibition, % at 25.6 µM | 1.3% of 86,000 active;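 active = compounds whose percent inhibition of the receptor-coactivator binding signal exceeds about 50% in the single-dose screen, limit read from the data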;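 note: 0% = receptor plus peptide wells without compound and 100% = peptide-only wells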
Target sequence (Q92731 whole entry, looked up, the tested form may be a part): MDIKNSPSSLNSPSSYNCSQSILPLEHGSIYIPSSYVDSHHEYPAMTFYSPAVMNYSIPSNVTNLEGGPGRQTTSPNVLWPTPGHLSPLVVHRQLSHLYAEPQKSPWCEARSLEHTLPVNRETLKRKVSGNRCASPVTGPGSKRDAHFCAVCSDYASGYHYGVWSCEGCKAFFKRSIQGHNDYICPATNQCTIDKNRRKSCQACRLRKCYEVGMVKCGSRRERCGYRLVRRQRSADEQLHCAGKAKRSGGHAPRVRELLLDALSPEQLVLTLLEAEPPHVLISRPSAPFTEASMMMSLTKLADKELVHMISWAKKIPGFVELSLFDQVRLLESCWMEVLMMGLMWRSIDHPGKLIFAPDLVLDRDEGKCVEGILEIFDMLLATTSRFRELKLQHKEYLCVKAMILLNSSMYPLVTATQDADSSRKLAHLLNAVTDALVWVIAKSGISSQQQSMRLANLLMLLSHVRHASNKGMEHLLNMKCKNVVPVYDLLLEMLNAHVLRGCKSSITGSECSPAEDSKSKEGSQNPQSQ
Lung fibro prol = blocks proliferation of human lung fibroblasts. AID 719. LL 47 human lung fibroblast viability, ATP luminescence; active compounds read low. viability, % at 10 µM. 1.1% of 85,000 active;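 active = viability at or below 50% in the single dose screen; inactive = viability above 50%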;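 note: compound exposure lasted 72 h before the ATP readout; 100% = median luminescence of untreated cell-only wells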
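test system = LL 47 human lung fibroblasts | amount = 1,150 fibroblasts seeded per well | medium = 15% FBS in IMEM | times = overnight cell rest, 72 h compound treatment at 37 °C | measured by = CellTiter-Glo luminescence measuring cellular ATP | read-out = viability percentage against median untreated-cell control | benchmarks = cell-only wells, no compound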
H69AR growth 86K = blocks growth of human H69AR lung tumor cells. viability, % at 10 µM. H69AR lung tumor viability, ATP luminescence, 72 h; active compounds read low. AID 598. 6% of 85,000 active;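 active = viability at or below 40%; inactive = viability above 40%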;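 note: multidrug resistant small cell line overexpressing MRP-1 efflux transporter; 100% = mean luminescence of untreated control wells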
ERa coact inh = ER-alpha (human) coactivator binding inhibition; inhibition, % at 25.6 µM; 1.7% of 86,000 active; P03372; TR-FRET ER-alpha LBD / SRC-1 peptide, estradiol-bound; in the data active = inhibition above about 50%;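 note: 0% = receptor plus peptide control and 100% = peptide only without receptor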
ERa coact pot = enhances coactivator binding to human estrogen receptor alpha; P03372; TR-FRET ERalpha-LBD/SRC-Cy5 coactivator binding, 2 h; 100 = basal binding, no effect; 1.3% of 86,000 active; coactivator binding (% of control), % at 25.6 µM; in the data active = activity above about 200%;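 note: binding measured in presence of low estradiol as agonist stimulus; 0% = peptide alone without receptor and 100% = receptor with peptide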
HUVEC inhibit = human endothelial cell proliferation inhibition; HUVEC proliferation, CellTiter-Glo luminescence, 72 h; active compounds read low; viability, % at 10 µM (by protocol); 1.1% of 86,000 active;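 active = viability at or below 30%; inactive = viability above 30%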;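 note: 100% = median luminescence of DMSO-only cell control wells on each plate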
An asterisk follows results filed as active; nt = no result shown; [ ] = another dose, or the depositor's remark.

SMILES | ERb coact inh | Lung fibro prol | H69AR growth 86K | ERa coact inh | ERa coact pot | HUVEC inhibit
C=C(C)Cn1c(SCC#N)nc2ccccc2c1=O | 3 | 93 | 93 | 5 | 95 | 97
Cc1cccn2c(=O)c3cc(C(=O)N4CCN(c5ccccc5)CC4)n(C)c3nc12 | -3 | 97 | 95 | 2 | 107 | 62
O=[N+]([O-])c1ccc(Oc2cccc(F)c2)c2ccncc12 | -4 | 65 | 34* | 7 | 77 | 62
O=C(Nc1ccc2oc(=O)ccc2c1)c1cccnc1Cl | -21 | 109 | 93 | -8 | 102 | 109
COc1ccc(NC(=O)CCC(=O)Nc2nnc(C(F)(F)F)s2)c(OC)c1 | -2 | 108 | 92 | -6 | 94 | 104
O=S(=O)(/C=C/c1ccccc1)Oc1ccccc1 | 0 | 64 | 7.4* | -5 | 90 | 77
CN(C)c1nc(SCCOC(=O)Nc2ccccc2)nc(N(C)C)n1 | -5 | 106 | 77 | -6 | 127 | 88
Cc1ccc2[nH]c(=O)c(CN(CCN3CCOCC3)C(=O)Nc3ccc(F)cc3)cc2c1 | -4 | 96 | 39* | -2 | 124 | 90
c1ccc2nc3c(nc2c1)c1ccccc1n3CCN1CCOCC1 | 3 | 84 | 83 | -4 | 122 | 92
COc1cccc(Nc2nc(NCC3CCCO3)c3ccccc3n2)c1 (configuration not stated) | 10 | 23* | 64 | 27 | 61 | 35
CC(Oc1ccc(Cl)cc1Cl)c1nc(-c2ccc(NC(=O)c3ccccn3)cc2)no1 (configuration not stated) | 2 | 88 | 29* | -2 | 111 | 45
CCOC(=O)c1cnn(-c2sc(C(=O)OCC)c(C)c2C(=O)OCC)c1N | 64*[fluorescence artefact?] | 101 | 24* | 63*[fluorescence artefact?] | 29 | 59
O=C1CCN(C(=O)c2ccccc2)C2CCCCC12 (configuration not stated) | 5 | 101 | 85 | -1 | 119 | 104
COc1cc2c(cc1OC)CN(C(=O)c1cc3ccccc3oc1=O)CC2 | 0 | nt | 24* | -7 | 127 | 64
O=C(NCC1CCCO1)C(c1ccc(F)cc1)N(Cc1ccc(F)cc1)C(=O)Cn1nnc(-c2cccs2)n1 (configuration not stated) | -10 | 94 | 40* | 3 | 127 | 88
COc1cc2c(cc1OC)C(C(=O)NCc1cccnc1)C(c1cccnc1)N(C)C2=O (configuration not stated) | -17 | 98 | 110 | -6 | 117 | 108
O=C(c1ccccc1-c1ccccc1)N1CCN(c2ccccn2)CC1 | -10 | 53 | 19* | -33 | 105 | 56
COc1ccc(S(=O)(=O)N(C)CC(=O)NC2CC2)cc1 | -7 | 107 | 95 | -7 | 102 | 94
Cc1ccc2[nH]c(=O)c(CN(CCCN(C)C)C(=O)Nc3ccc(Cl)cc3)cc2c1 | -5 | 64 | 3.0* | 4 | 105 | 62
CCCOC(=O)c1ccc(NC(=O)c2cn(CC)c3nc(C)ccc3c2=O)cc1 | 44 | 98 | 90 | 48 | 275*[fluorescence artefact?] | 92
N#Cc1nc(-c2ccc(OCc3ccccc3Cl)cc2)oc1NCCCn1ccnc1 | -4 | 62 | 94 | 18 | 100 | 2.6*
CCN1C(=O)c2ccc(C(=O)Nc3nccs3)cc2C1=O | -2 | 104 | 93 | 11 | 109 | 108
CCOc1cc(C#N)c(NC(=O)c2ccco2)cc1OCC | 3 | 80 | 31* | 3 | 125 | 57
c1ccc(CN2CCN(c3ncnc4c3[nH]c3ccccc34)CC2)cc1 | 1 | 72 | 46 | -5 | 100 | 44
O=C1c2ccc(-c3nc4ccccc4o3)cc2C(=O)N1Cc1cccnc1 | -15 | 100 | 97 | -2 | 370* | 91
SMILES | ERb coact inh | Lung fibro prol | H69AR growth 86K | ERa coact inh | ERa coact pot | HUVEC inhibit
O=C(NC1CCCCCCC1)c1ccc(CNc2c(N3CCOCC3)c(=O)c2=O)cc1 | -7 | 91 | 93 | 1 | 104 | 92
O=C(Nc1nc(-c2ccccn2)cs1)c1ccc(S(=O)(=O)N2CCCCC2)cc1 | nt | 48* | 42 | nt | nt | 33
COc1cc(C)c(CNc2cccc(C)c2)cc1C | -5 | 101 | 113 | -9 | 97 | 104
COc1ccc(Cn2c(C)c(C)c(C#N)c2NC(=O)Nc2ccccc2)cc1 | 7 | 101 | 63 | 8 | 97 | 81
CN(C)c1ccc(C(=O)c2ccc(O)cc2O)cc1 | -8 | 109 | 51 | -11 | 80 | 95
O=C(C1=C(O)/C(=C/c2ccc(O)cc2)CCC1)C(F)(F)F | 1 | 99 | 29* | -3 | 107 | 83
Cc1cc(C)c(C#N)c(SCc2cc3c(cc2Cl)OCO3)n1 | 58*[fluorescence artefact?] | 93 | 95 | 56*[fluorescence artefact?] | 189 | 112
CC(C)C(=O)Nc1ccc(Cc2ccc(NC(=O)C(C)C)c(O)c2)cc1O | 1 | 103 | 99 | -6 | 106 | 113
Cc1cc2cc(CN3C(=O)c4ccccc4C3=O)ccc2n1C | 9 | 91 | 78 | -3 | 300*[fluorescence artefact?] | 97
Cc1nc(NNC(=O)c2ccc([N+](=O)[O-])cc2)cc(-c2ccccc2)n1 | 6 | 97 | 88 | 11 | 204*[fluorescence artefact?] | 98
Cn1cccc1C(=O)Nc1nc(-c2ccccn2)cs1 | 17 | 60 | 35* | 17 | 45 | 57
c1ccc(-c2nnc(N3CCN(c4ccccn4)CC3)c3ccccc23)cc1 | -6 | 84 | 44 | -3 | 113 | 72
COc1ccc(CCN2C(=O)c3[nH]nc(-c4ccccc4O)c3C2c2cccc(Cl)c2)cc1 (configuration not stated) | -1 | 54 | 23* | 6 | 65 | 15*
Cc1ccccc1Nc1nc(N)nc(CN2C(=O)NC3(CCCCC3C)C2=O)n1 (configuration not stated) | 4 | nt | 101 | -2 | 135 | 114
CCOC(=O)N1CCN(c2nc(N(c3ccccc3)c3ccccc3)nc(-n3ccnc3)n2)CC1 | 0 | 92 | 21* | -3 | 104 | 89
COc1ccc(NC(=O)c2cc3c(=O)n(C)c4ccccc4c3n2C)cc1OC | 5 | 85 | 97 | -3 | 109 | 54
Cc1cc(-c2nn3c(C)nnc3s2)ccc1NC(=O)C(C)(C)C | 24 | 98 | 92 | 15 | 98 | 95
CC1(C)CC(=O)C2=C(C1)c1c(ccc3ccccc13)NC2c1ccc(Br)o1 (configuration not stated) | 10 | 97 | 33* | 15 | 89 | 67
CC(C)Cn1c(CN2C(=O)c3ccccc3C2=O)nc2ccccc2c1=O | 25 | 89 | 95 | 29 | 370*[fluorescence artefact?] | 83
O=C(Nc1ccccc1)N(CCCN1CCOCC1)Cc1cc2cc3c(cc2[nH]c1=O)OCCO3 | 1 | 86 | 77 | -3 | 114 | 86
COc1cc(OC)cc(C(=O)NCCNC(=O)c2ccco2)c1 | -2 | 104 | 89 | -3 | 102 | 97
CCCOc1ccc2ccccc2c1/C=N/n1c(C)nnc1-n1nc(C)cc1C | -7 | 55 | 24* | 4 | 101 | 54
O=C(NCc1ccc(F)cc1)c1cnc(-c2ccccn2)nc1C(F)(F)F | 2 | 99 | 106 | 3 | 87 | 90
